Consider one compound from ChEMBL document CHEMBL2380270, “Radiosynthesis and first evaluation in mice of [(18)F]NS14490 for molecular imaging of α7 nicotinic acetylcholine receptors” (Bioorg Med Chem, 2013).

Data set [1] has as its system Mus musculus. Description: Biodistribution in CD1 mouse small intestine at 200 to 300 kBq, iv measured at 30 mins by gamma counting analysis. In kind it is ADME, organism-based. The conditions noted are these: in vivo, 0.5 h. The method, boiled down:
(§1)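 Female CD-1 mice received 200–300 kBq [18F]radiotracer intravenously. Blood and urine were sampled under anaesthesia, then mice were killed by cervical dislocation at 5, 15, 30 or 60 min p.i. (n = 3; control at 60 min n = 7). Organs were removed and weighed, activity was gamma-counted, and uptake was expressed as % injected dose per g wet tissue.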

For data set [2], the system named is Muscle tissue. Nature of the data set: Biodistribution in CD1 mouse muscle at 200 to 300 kBq, iv measured at 15 mins by gamma counting analysis. In kind it is ADME, organism-based. The note with it: in vivo, 0.25 h. The method, boiled down: as §1
Data set [3] concerns Mus musculus. Nature of the data set: Biodistribution in CD1 mouse thymus at 200 to 300 kBq, iv measured at 15 mins by gamma counting analysis. In kind it is ADME, organism-based. The note with it: in vivo, 0.25 h. The method, boiled down:
as §1

Data set [4] concerns Mus musculus. Nature of the data set: Biodistribution in CD1 mouse large intestine at 200 to 300 kBq, iv measured at 15 mins by gamma counting analysis. In kind it is ADME, organism-based. The conditions noted are these: in vivo, 0.25 h. The method, boiled down: (§2)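 Female CD-1 mice, 200–300 kBq radiotracer given iv, n = 3 per time point. Animals anaesthetised for blood and urine sampling, then killed by cervical dislocation at 5, 15, 30 or 60 min p.i. Organs removed, weighed and gamma-counted; uptake expressed as % injected dose per g wet tissue.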

The test system of data set [5] is Stomach. Nature of the data set: Biodistribution in CD1 mouse stomach at 200 to 300 kBq, iv measured at 15 mins by gamma counting analysis. In kind it is ADME, organism-based. The note with it: in vivo, 0.25 h. The procedure, abridged:
as §1

In the next data set the test system is Spleen. Description: Biodistribution in CD1 mouse spleen at 200 to 300 kBq, iv measured at 5 mins by gamma counting analysis. The data set is classed as ADME, organism-based. The note with it: in vivo. The procedure, abridged: as §1
Data set [6] has as its system Urinary bladder. Description: Biodistribution in CD1 mouse bladder at 200 to 300 kBq, iv measured at 5 mins by gamma counting analysis. The data set is classed as ADME, organism-based. The note with it: in vivo. The method, boiled down: as §2
For data set [7], the system named is Kidney. Description: Biodistribution in CD1 mouse kidney at 200 to 300 kBq, iv measured at 5 mins by gamma counting analysis. The data set is classed as ADME, organism-based. The note with it: in vivo. The procedure, abridged: as §2
Data set [8] concerns Stomach. Description: Biodistribution in CD1 mouse stomach at 200 to 300 kBq, iv measured at 5 mins by gamma counting analysis. The data set is classed as ADME, organism-based. The note with it: in vivo. The procedure, abridged: as §1
The next data set has as its system Lung. Description: Biodistribution in CD1 mouse lung at 200 to 300 kBq, iv measured at 5 mins by gamma counting analysis. The note with it: in vivo. In kind it is ADME, organism-based. The method, boiled down: as §1
Data set [9] has as its system Zone of skin. Description: Biodistribution in CD1 mouse skin at 200 to 300 kBq, iv measured at 60 mins by gamma counting analysis in presence of SSR180711. In kind it is ADME, organism-based. The note with it: in vivo, 1 h. The method, boiled down:
(§3)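 Blocking design in female CD-1 mice, n = 7 per group. The blocker was given at 10 mg kg^-1 i.p. in 0.9% saline 10 min before i.v. 200–300 kBq [18F]radiotracer. Mice were killed at 60 min p.i. and organs weighed and gamma-counted as % ID per g wet weight. Blocked groups were compared with controls by two-tailed independent Student's t test.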

Data set [10] deals with Mus musculus. Nature of the data set: Biodistribution in CD1 mouse adrenal at 200 to 300 kBq, iv measured at 60 mins by gamma counting analysis in presence of SSR180711. The data set is classed as ADME, organism-based, Adrenal gland. The note with it: in vivo, 1 h. The method, boiled down: (§4)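 Blocking study in female CD-1 mice, n = 7 per blocker, with a matching control group. SSR180711 or NS6740 given at 10 mg kg⁻¹ ip in 0.9% saline 10 min before iv radiotracer (200–300 kBq). Organs taken at 60 min p.i., weighed and gamma-counted; uptake as % ID per g wet weight. Compared with control by two-tailed independent Student's t test.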

Data set [11] deals with Mus musculus. Description: Biodistribution in CD1 mouse thymus at 200 to 300 kBq, iv measured at 60 mins by gamma counting analysis in presence of SSR180711. The data set is classed as ADME, organism-based. The conditions noted are these: in vivo, 1 h. The method, boiled down: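 Female CD-1 mice given 200–300 kBq tracer intravenously. Animals anaesthetised for blood and urine sampling, then killed by cervical dislocation at 5, 15, 30 or 60 min (n = 3 per time; n = 7 at 60 min). Organs removed and weighed, activity gamma-counted, expressed as % injected dose per g wet weight. Blocking arm: 10 mg/kg i.p. in 0.9% saline, 10 min before tracer; two-tailed unpaired t test versus control.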

The subject of the next data set is Pancreas. Nature of the data set: Biodistribution in CD1 mouse pancreas at 200 to 300 kBq, iv measured at 60 mins by gamma counting analysis in presence of SSR180711. The data set is classed as ADME, organism-based. The conditions noted are these: in vivo, 1 h. The method, boiled down: as §3
For data set [12], the system named is Urinary bladder. Description: Biodistribution in CD1 mouse bladder at 200 to 300 kBq, iv measured at 60 mins by gamma counting analysis in presence of SSR180711. In kind it is ADME, organism-based. The note with it: in vivo, 1 h. The procedure, abridged:
as §4

For data set [13], the system named is Mus musculus. Description: Biodistribution in CD1 mouse large intestine at 200 to 300 kBq, iv measured at 60 mins by gamma counting analysis in presence of SSR180711. The data set is classed as ADME, organism-based. The conditions noted are these: in vivo, 1 h. The procedure, abridged: as §4
Data set [14] has as its system Mus musculus. Description: Biodistribution in CD1 mouse small intestine at 200 to 300 kBq, iv measured at 60 mins by gamma counting analysis in presence of SSR180711. In kind it is ADME, organism-based. The conditions noted are these: in vivo, 1 h. The procedure, abridged:
as §3

In data set [15] the test system is Stomach. Description: Biodistribution in CD1 mouse stomach at 200 to 300 kBq, iv measured at 60 mins by gamma counting analysis in presence of SSR180711. In kind it is ADME, organism-based. The conditions noted are these: in vivo, 1 h. The procedure, abridged:
as §3

In data set [16] the test system is Muscle tissue. Description: Biodistribution in CD1 mouse muscle at 200 to 300 kBq, iv measured at 60 mins by gamma counting analysis. The data set is classed as ADME, organism-based. The conditions noted are these: in vivo, 1 h. The procedure, abridged: as §1
Another data set deals with Brain. Nature of the data set: Biodistribution in CD1 mouse brain at 200 to 300 kBq, iv measured at 60 mins by gamma counting analysis. The conditions noted are these: in vivo, 1 h. In kind it is ADME, organism-based. The procedure, abridged:
as §2

A further data set deals with Femur. Description: Biodistribution in CD1 mouse femur at 200 to 300 kBq, iv measured at 30 mins by gamma counting analysis. The conditions noted are these: in vivo, 0.5 h. In kind it is ADME, organism-based. The procedure, abridged:
as §2

Data set [17] has as its system Zone of skin. Description: Biodistribution in CD1 mouse skin at 200 to 300 kBq, iv measured at 30 mins by gamma counting analysis. In kind it is ADME, organism-based. The note with it: in vivo, 0.5 h. The procedure, abridged: as §1
Data set [18] concerns Kidney. Description: Biodistribution in CD1 mouse kidney at 200 to 300 kBq, iv measured at 30 mins by gamma counting analysis. The data set is classed as ADME, organism-based. The note with it: in vivo, 0.5 h. The procedure, abridged:
as §2

The test system of data set [19] is Mus musculus. Nature of the data set: Biodistribution in CD1 mouse large intestine at 200 to 300 kBq, iv measured at 30 mins by gamma counting analysis. In kind it is ADME, organism-based. The note with it: in vivo, 0.5 h. The method, boiled down: as §2

Structures are written as SMILES.

With `O=C(Oc1ccc(Br)cc1)N1CCN2CCC1CC2` [SSR180711], the Drug uptake in the data set with Mus musculus [1] was 11 % ID/g; in the data set with Muscle tissue [2], 1.88 % ID/g; with Mus musculus [3] it was 2.98 % ID/g; in the data set on Mus musculus [4], 2.65 % ID/g; with Stomach [5], 5.45 % ID/g; in the data set with Spleen it was 4.22 % ID/g. Besides, the Drug uptake turned out to be 1.27 % ID/g with Urinary bladder [6]; 10.6 % ID/g in the data set with Kidney [7]; 3.92 % ID/g in the data set on Stomach [8]; 8.48 % ID/g in the data set on Lung; 2.04 % ID/g in the data set with Zone of skin [9]; 3.65 % ID/g with Mus musculus [10]. Besides, the Drug uptake is 2.47 % ID/g with Mus musculus [11]; 2.96 % ID/g in the data set on Pancreas; 1.47 % ID/g in the data set on Urinary bladder [12]; 5.46 % ID/g in the data set on Mus musculus [13]; 15.9 % ID/g in the data set with Mus musculus [14]; 7.76 % ID/g with Stomach [15]. Moreover, the Drug uptake in the data set on Muscle tissue [16] worked out at 1 % ID/g; with Brain it was 0.18 % ID/g; with Femur it was 1.48 % ID/g; with Zone of skin [17], 1.23 % ID/g; in the data set on Kidney [18], 8.5 % ID/g; in the data set on Mus musculus [19] it was 2.7 % ID/g.
